Hits are enriched below; roughly 4.4% of the tested compounds scored in any of these assays.
AI-2 QS mod = modulators of Vibrio harveyi AI-2 quorum sensing system. actives 0.4% (n = 300,000). activity change, % at 7.5 µM. Vibrio harveyi JMH597 AI-2 luminescence/OD600 ratio, 9 h; stronger effect = lower value; strain lacks LuxN and CqsS sensors; 0 = neutral-control median; in the data active means activity change below about -75%, passing the limit was not always enough;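 further: luminescence divided by OD600 gain over 9 h not by final OD600 alone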
HTR2A ag = mouse HTR2A agonism via beta-arrestin recruitment | P35363 | CHO-K1 mHTR2A beta-arrestin complementation, luminescence; percent of 30 µM serotonin response | activation, % at 7.6 µM | AID 624169 | actives 0.66% (n = 360,000);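 active means activation above a run cutoff, the mean activation of all tested compounds plus 3 SD, cut at about 14% in these data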
Target sequence (P35363 whole entry, looked up): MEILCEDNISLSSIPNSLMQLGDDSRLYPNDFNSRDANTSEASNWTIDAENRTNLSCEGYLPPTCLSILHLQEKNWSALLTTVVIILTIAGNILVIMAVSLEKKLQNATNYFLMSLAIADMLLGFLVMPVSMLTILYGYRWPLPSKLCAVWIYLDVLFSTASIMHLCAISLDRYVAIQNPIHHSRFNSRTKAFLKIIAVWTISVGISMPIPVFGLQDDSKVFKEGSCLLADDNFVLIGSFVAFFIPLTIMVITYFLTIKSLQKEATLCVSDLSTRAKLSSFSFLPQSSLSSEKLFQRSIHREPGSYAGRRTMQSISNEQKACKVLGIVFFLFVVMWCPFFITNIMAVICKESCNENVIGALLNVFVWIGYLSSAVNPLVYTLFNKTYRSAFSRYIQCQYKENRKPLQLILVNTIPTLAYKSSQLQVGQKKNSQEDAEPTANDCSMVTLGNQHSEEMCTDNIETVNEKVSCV
TbMetRS inhib = blocks T. brucei methionyl-tRNA synthetase activity. actives 0.4% (n = 360,000). AID 624268. purified T. brucei MetRS, ATP depletion, Kinase-Glo luminescence. inhibition, % at 11.9 µM;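 active means inhibition above a per-plate cutoff of the control wells' mean inhibition plus 3 SD, cut at about 5.5% in these data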
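assay system = parasite MetRS enzyme | timing = 15 min preincubation, 2 h reaction, all 25 °C | evaluation = percent inhibition relative to median high and low control wells | medium = HEPES buffer containing pyrophosphatase, BSA, spermine, DTT | compound = single dose, 11.9 µM final nominal, 0.9% final DMSO | detection = Kinase-Glo luminescence, ATP depletion format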
MsrA act = activators of bovine methionine sulfoxide reductase A; purified bovine MsrA, absorbance read-out; activation, % at 10.6 µM; actives 0.3% (n = 360,000); AID 602163; in the data active means activation above about 7.5%
AHR act = activators of human aryl hydrocarbon receptor; actives 2.5% (n = 320,000); AHR-responsive luciferase reporter cells, luminescence; activation, % at 5 µM; AID 2796; P35869; in the data active means activation above about 47%
MsrA inh = bovine MsrA inhibition; purified bovine MsrA, absorbance read-out; inhibition, % at 15.5 µM; actives 0.75% (n = 360,000); AID 651718; in the data active means inhibition above about 4.5%
AHR act confirm = human AHR activation, confirmation. shares compounds with AHR act. human cells, AHR-responsive luciferase reporter, luminescence. activation, % at 9 µM. actives 87% (n = 2,300); in the data active means activation above about 49%;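 further: HepG2 hepatoma cells carrying a DRE-driven firefly luciferase reporter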
PXR act counter = counter-screen for AHR activators: human PXR activators; activation, % at 11.6 µM; shares compounds with AHR act; AID 434939; cell-based PXR reporter, luciferase luminescence; actives 88% (n = 2,300); in the data active means activation above about 11%;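 further: human hepatoma DPX-2 cells expressing full-length human PXR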
Each line names hits and unclear results; the compound was inactive in the other large screens (follow-up assays come after a bar, where shown).

O=C(CSc1nc(-c2ccccc2Cl)ns1)Nc1ccc2c(c1)OCO2	AHR act 87.1 | AHR act confirm 72.5 | PXR act counter 16.6
CN(C)S(=O)(=O)Oc1ccccc1C(=O)Nc1cccc(C(F)(F)F)c1	AHR act 82 | AHR act confirm 100 | PXR act counter 55
O=C(Nc1ccc(Br)cc1)c1cnc[nH]1	AHR act 109 | AHR act confirm 68 | PXR act counter 18
CC1(c2cccc(Br)c2)NC(=O)N(CC(=O)Nc2ccc(F)cc2)C1=O (stereo not drawn)	none
Cc1cc(/C=C2/NC(=O)NC2=O)c(C)n1-c1ccccn1	AHR act 136.6 | AHR act confirm 87.9 | PXR act counter 22.6
C/C(=N\NC(=O)c1c[nH]c2ccccc12)c1ccco1	AHR act 92 | AHR act confirm 159 | PXR act counter 24
Cc1ccc(-n2ncc3c(N4CCCC4)ncnc32)c(C)c1	none
CCN(CC(=O)Nc1c(F)cccc1F)C(=O)c1cc(-c2cccs2)nn1-c1ccccc1	none
COc1cccc(C(=O)NC(=S)NCc2ccco2)c1	none
Nc1ccc2nn(-c3ccc(F)cc3)nc2c1	AHR act 106.5 | AHR act confirm inactive | PXR act counter 14.2
COc1cccc(/C=N/n2c(=O)[nH]c3ccccc32)c1OC	AHR act 118 | AHR act confirm 94 | PXR act counter 18
CCCCCCC12C(=Cc3cc4c(cc31)OCCO4)c1cc(OC)c(OC)cc1C(CC(=O)NCc1ccccc1)N2C(=O)OC (stereo not drawn)	none (no result: AI-2 QS mod, HTR2A ag, TbMetRS inhib, MsrA act, AHR act)
CNc1sc(C(=O)c2ccccc2F)c(N)c1-c1nc2ccccc2s1	AHR act 89.9 | AHR act confirm 87.6 | PXR act counter 48.0
COc1ccc(NC(=O)Cn2nnc(C(=O)NCc3cccc(OC)c3)c2N)cc1	none
COc1ccc(-c2ccc3oc(-c4ccsc4)c(-c4ccc(Br)nc4)c3c2)cc1	AHR act 101.9 (no result: AI-2 QS mod, HTR2A ag, TbMetRS inhib, MsrA act, MsrA inh) | AHR act confirm 97.3 | PXR act counter 26.3
COCCNc1cnn(-c2ccccc2)c(=O)c1Cl	none
Cc1ccc(NC(=O)C2(C)CCN2C2Cc3ccccc3C2)cc1 (stereo not drawn)	none (no result: AI-2 QS mod, AHR act)
CC(C)C[C@@H]1COc2cc(NCCO)ccc2S(=O)(=O)N1	none (no result: AI-2 QS mod, HTR2A ag, TbMetRS inhib, MsrA act, AHR act)
COc1ccc(Cl)cc1Nc1nc(-c2sc(NC(=O)c3ccco3)nc2C)cs1	AHR act 106.5 | AHR act confirm 75.3 | PXR act counter 20.6
Cn1c(CNc2ccc(Cl)cc2)nnc1SCc1ccccc1	AHR act 101 | AHR act confirm inactive | PXR act counter 141
Cc1cc(C)c2[nH]c(C(=O)Nc3ccc4c(c3)OCO4)cc2c1	none
Fc1ccc(Nc2cccc3nccnc23)cc1	AHR act 137.4 | AHR act confirm 57.7 | PXR act counter 13.1
COc1ccc(CC(=O)Nc2cccc(-c3nnc(-c4cccc(C)c4)o3)c2)cc1OC	none
c1ccc(-c2nnc3sc(-c4csc5c4CCCC5)nn23)cc1	AHR act 96.7 | AHR act confirm 136.0 | PXR act counter 37.7
Cc1ccc2nc(CN(C)C(=O)[C@H]3O[C@@H](n4cnc(C(N)=O)n4)[C@H](O)[C@@H]3O)[nH]c2c1	none (no result: AI-2 QS mod, HTR2A ag, TbMetRS inhib, MsrA act, AHR act)
CCOc1ccccc1NC(=S)Nc1ncccc1C	AHR act 121.8 | AHR act confirm 80.6 | PXR act counter 52.4
Cc1cccc(NC(=S)N/N=C/c2cccc([N+](=O)[O-])c2)c1	AHR act 134 (no result: MsrA inh) | AHR act confirm 145 | PXR act counter 41
Nn1c(SCC(=O)NCC2CCCO2)nnc1-c1ccco1 (stereo not drawn)	none (no result: AI-2 QS mod)
Cc1[nH]c2ccccc2c1CC(=O)Nc1ccc(Nc2ccncc2)cc1	none (no result: AI-2 QS mod, HTR2A ag, TbMetRS inhib, MsrA act, AHR act)
COc1ccc(Nc2ccnc3ccccc23)cc1	none
COC(=O)c1ccc(NC(=O)CN2CCN(CC#N)CC2)cc1	none
O=C(NC1CC1)c1ccc2c(Cl)c3c(nc2c1)CCCC3	none
Cc1c(/C=N/NC(=O)COc2ccccc2[N+](=O)[O-])c2ccccc2n1C	AHR act 81 | AHR act confirm 95 | PXR act counter 101
O=c1c2[nH]c3ccc(F)cc3c2ncn1CCCn1ccnc1	AHR act 96 | AHR act confirm 81 | PXR act counter 18
COc1cc(/C=N/n2nnnc2N)cc(Cl)c1OC	none
O=C(Nc1ccccc1)c1ccc(Cn2cc(C(F)(F)F)ccc2=O)cc1	none
Cc1[nH]c2ccccc2c1/C=C/C(=O)c1ccccc1	AHR act 129.3 | AHR act confirm 123.3 | PXR act counter 72.6
CCCC(=O)Nc1c2c(nc3ccccc13)N(c1ccccc1)CC2	AHR act 108 (no result: MsrA inh) | AHR act confirm 98 | PXR act counter 23
COc1ccccc1/C=C/C(=O)OCC(=O)NC1CCS(=O)(=O)C1 (stereo not drawn)	none (no result: AI-2 QS mod)
Nc1c(Cl)cc(-c2csc(NC(CO)c3nc4ccccc4n3CCOCCO)n2)cc1Cl (stereo not drawn)	AHR act 80.0 | AHR act confirm 90.2 | PXR act counter 104.4
COc1ccc(C2CC(=O)C(c3ccc(Br)cc3)=CN2Cc2ccccc2)cc1 (stereo not drawn)	none (no result: AI-2 QS mod, HTR2A ag, TbMetRS inhib, MsrA act, AHR act)
CCCCCCCCN1C(=O)[C@@H](CC(=O)NCCCCc2ccccc2)C[C@@]2(C(=O)OC)C1=C[C@H](C1CCCC1)O[C@@H]2C	none (no result: AI-2 QS mod, HTR2A ag, TbMetRS inhib, MsrA act, AHR act)
Cn1cccc1/C=N/n1c(-c2ccc(C(C)(C)C)cc2)n[nH]c1=S	AHR act 125.7 | AHR act confirm 103.7 | PXR act counter 260.8
COc1ccc(N(CCCN2C(=O)c3cccc4cccc(c34)C2=O)C(=O)c2cccs2)cc1	AHR act 100 | AHR act confirm 140 | PXR act counter 93
COc1ccc2sc(-c3ccc(N(C)C)cc3)c(C#CCCO)c2c1	AHR act 109 (no result: AI-2 QS mod) | AHR act confirm 129 | PXR act counter 19
Cc1ccc2cc3c(NC(=O)c4cccnc4)nn(C)c3nc2c1	AHR act 114.0 | AHR act confirm 93.4 | PXR act counter 13.7
Cc1nc2c(=O)[nH]c(=S)n(C)c2nc1C	AHR act 81 | AHR act confirm 56 | PXR act counter inactive
Cc1cc(OC(=O)c2cccc(Cl)c2)c([N+](=O)[O-])c(=O)[nH]1	none
Cc1cc(C(=O)N/N=C/c2ccc([N+](=O)[O-])o2)c(C)o1	none
O=C(Nc1ccc(Br)cc1)c1cccc(S(=O)(=O)Nc2cnc3ccccc3c2)c1	TbMetRS inhib 65, AHR act 83 | AHR act confirm 75 | PXR act counter 12
